# Measurements: ChEMBL document CHEMBL4033788, “Novel Ligustrazine-Based Analogs of Piperlongumine Potently Suppress Proliferation and Metastasis of Colorectal Cancer Cells in Vitro and in Vivo” (J Med Chem, 2018)
# Active and inactive are the calls of the source. The rule behind the calls is not given here.
# Columns and labels:
# [1] = Induction of ROS accumulation in human CCD-841 cells at 1 to 10 uM up to 3 hrs by DCFH-DA staining-based fluorescence spectrometric analysis; assay type: cell-based; settings: ccd-841, 3 h
# Method in brief: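 HCT-116 and CCD-841 cells treated in triplicate at 1, 5 and 10 μM for 1, 2 and 3 h. Intracellular ROS stained with DCFH-DA and fluorescence read on a microplate reader. Values expressed relative to DMSO control, from three separate experiments.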
# Mus musculus = experiment: Nephrotoxicity in BALB/c nude mouse xenografted with human HCT116 cells at 2.5 to 5 mg/kg, ip administered for 21 consecutive days; assay type: toxicity, organism-based; settings: in vivo
# Method in brief: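 Male BALB/c nude mice (3−5 weeks) inoculated sc with 1 × 10^7 HCT-116 cells; at tumour volume about 75 mm3 randomized (n = 8 per group) and dosed ip daily at 2.5 or 5 mg/kg for 21 consecutive days. Body weights monitored; liver, kidney, lung and heart inspected for size and morphology at sacrifice.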
# HCT-116 [2] = experiment: Inhibition of TGF-beta1-induced decrease in expression levels of E-cadherin protein in human HCT116 cells after 48 hrs by Western blot analysis; assay type: functional, cell-based
# Method in brief: (§1)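 HCT-116 cells treated with or without TGF-β1 (10 ng/mL) for 48 h, with or without test agent. Lysates (20 μg/lane) run on 7.5% SDS-PAGE and transferred to PVDF. Probed for p-Akt (Ser473), Akt, p-GSK-3β (S9), GSK-3β, E-cadherin, MMP-9 and β-actin, detected by ECL. Densitometry relative to β-actin or total protein. Three independent experiments.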
# HCT-116 [3] = experiment: Antimetastatic activity against human HCT116 cells xenografted in BALB/c nude mouse model assessed as reduction in lung metastatic nodules at 2 to 4 mg/kg, ip administered thrice a week for 6 consecutive weeks by H and E staining-based assay; assay type: functional, organism-based
# Method in brief: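 BALB/c nude mice received HCT-116 cells into the tail vein, then were randomized and dosed intraperitoneally (1, 2 or 4 mg/kg) three times weekly. Body weight recorded weekly. Lungs sectioned (4 μm), H&E stained, and nodule number and area scored blinded in three sections per mouse. Nodule counts n = 4–6 per group.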
# [4] = Stability of compound in human HCT116 cells at 1 uM after 4 hrs by LC-MS/MS analysis; assay type: ADME, cell-based; settings: hct-116, 4 h
# HCT-116 [5] = experiment: Inhibition of TGF-beta1-induced increase in expression levels of twist protein in human HCT116 cells after 48 hrs by Western blot analysis; assay type: functional, cell-based
# Method in brief: (§2)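 HCT-116 cells (1 × 10^6/well, plated overnight) were exposed to TGF-β1 (10 ng/mL) for 48 h, with or without test compound; vehicle was 0.1% DMSO. Lysates (20 μg/lane) were run on 7.5% SDS-PAGE and blotted to PVDF, with primary antibody overnight at 4 °C and HRP/ECL detection. Band densities were normalised to β-actin across three independent experiments.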
# [6] = biological target: RAC-alpha serine/threonine-protein kinase (Homo sapiens) (UniProt P31749); experiment: Inhibition of TGF-beta1-induced AKT phosphorylation in human HCT116 cells after 48 hrs by Western blot analysis; assay type: cell-based; method in brief: as §1
# Chain of RAC-alpha serine/threonine-protein kinase (Homo sapiens) (P31749 whole entry): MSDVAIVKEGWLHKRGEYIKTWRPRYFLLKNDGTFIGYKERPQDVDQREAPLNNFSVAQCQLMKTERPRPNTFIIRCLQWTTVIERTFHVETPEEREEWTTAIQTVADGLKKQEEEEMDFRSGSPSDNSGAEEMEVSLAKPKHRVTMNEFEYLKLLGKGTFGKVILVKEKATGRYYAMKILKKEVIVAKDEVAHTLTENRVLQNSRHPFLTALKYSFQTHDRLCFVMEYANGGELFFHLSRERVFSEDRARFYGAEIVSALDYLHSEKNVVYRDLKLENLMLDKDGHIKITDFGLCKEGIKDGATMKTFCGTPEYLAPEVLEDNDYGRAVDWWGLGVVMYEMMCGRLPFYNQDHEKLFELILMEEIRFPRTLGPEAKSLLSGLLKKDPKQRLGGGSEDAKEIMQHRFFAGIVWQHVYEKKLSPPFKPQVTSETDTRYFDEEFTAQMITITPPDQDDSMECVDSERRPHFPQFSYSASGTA
# [7] = Stability of compound in stimulated gastric fluid at 1 uM after 4 hrs by LC-MS/MS analysis
# HCT-116 [8] = experiment: Induction of ROS accumulation in human HCT116 cells up to 3 hrs in presence of GSH by DCFH-DA staining-based fluorescence spectrometric analysis; assay type: functional, cell-based
# K562 = experiment: Antiproliferative activity against human K562 cells after 72 hrs in presence of ligustrazine by MTT assay; assay type: functional, cell-based; settings: K562, 72 h
# Method in brief: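 Cells grown in RPMI 1640 with 10% FBS in 96-well plates overnight, then exposed to test agents in triplicate for 72 h. MTT (5 mg/mL stock) added for the last 4 h, formazan dissolved in DMSO, absorbance read at 570 nm. Inhibition = (1 − OD treated/OD control) × 100%.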
# HCT-116 [9] = experiment: Inhibition of TGF-beta1-induced increase in expression levels of twist protein in human HCT116 cells at 50 nM after 48 hrs by Western blot analysis; assay type: functional, cell-based; method in brief: as §2
# [10] = biological target: Glycogen synthase kinase-3 beta (Homo sapiens) (UniProt P49841); experiment: Inhibition of TGF-beta1-induced GSK-3beta phosphorylation in human HCT116 cells at 50 nM after 48 hrs by Western blot analysis; assay type: cell-based; method in brief: as §1
# Chain of Glycogen synthase kinase-3 beta (Homo sapiens) (P49841 whole entry, looked up): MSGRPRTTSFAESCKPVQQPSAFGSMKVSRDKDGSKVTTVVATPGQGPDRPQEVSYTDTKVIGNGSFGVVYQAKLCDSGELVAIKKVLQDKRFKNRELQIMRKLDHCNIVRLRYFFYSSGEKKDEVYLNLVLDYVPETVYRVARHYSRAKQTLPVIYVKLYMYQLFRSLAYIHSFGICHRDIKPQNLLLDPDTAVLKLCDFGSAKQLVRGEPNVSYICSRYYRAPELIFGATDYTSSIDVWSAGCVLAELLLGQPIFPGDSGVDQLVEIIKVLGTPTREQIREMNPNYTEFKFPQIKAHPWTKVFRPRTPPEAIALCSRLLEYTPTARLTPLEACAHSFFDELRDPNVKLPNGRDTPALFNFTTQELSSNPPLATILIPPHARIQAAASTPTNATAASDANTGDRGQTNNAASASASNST
# HCT-116 [11] = experiment: Inhibition of TGF-beta1-induced increase in expression levels of snail protein in human HCT116 cells at 50 nM after 48 hrs by Western blot analysis; assay type: functional, cell-based; method in brief: as §2
# HCT-116 [12] = experiment: Inhibition of TGF-beta1-induced decrease in expression levels of E-cadherin protein in human HCT116 cells at 50 nM after 48 hrs by Western blot analysis; assay type: functional, cell-based; method in brief: as §1
# [13] = biological target: T1, Catenin beta-1 (Homo sapiens) (UniProt P35222); experiment: Inhibition of TGF-beta1-regulated increase in nuclear beta-catenin in human HCT116 cells at 50 nM after 48 hrs by Western blot analysis; assay type: cell-based
# T1 sequence (whole entry): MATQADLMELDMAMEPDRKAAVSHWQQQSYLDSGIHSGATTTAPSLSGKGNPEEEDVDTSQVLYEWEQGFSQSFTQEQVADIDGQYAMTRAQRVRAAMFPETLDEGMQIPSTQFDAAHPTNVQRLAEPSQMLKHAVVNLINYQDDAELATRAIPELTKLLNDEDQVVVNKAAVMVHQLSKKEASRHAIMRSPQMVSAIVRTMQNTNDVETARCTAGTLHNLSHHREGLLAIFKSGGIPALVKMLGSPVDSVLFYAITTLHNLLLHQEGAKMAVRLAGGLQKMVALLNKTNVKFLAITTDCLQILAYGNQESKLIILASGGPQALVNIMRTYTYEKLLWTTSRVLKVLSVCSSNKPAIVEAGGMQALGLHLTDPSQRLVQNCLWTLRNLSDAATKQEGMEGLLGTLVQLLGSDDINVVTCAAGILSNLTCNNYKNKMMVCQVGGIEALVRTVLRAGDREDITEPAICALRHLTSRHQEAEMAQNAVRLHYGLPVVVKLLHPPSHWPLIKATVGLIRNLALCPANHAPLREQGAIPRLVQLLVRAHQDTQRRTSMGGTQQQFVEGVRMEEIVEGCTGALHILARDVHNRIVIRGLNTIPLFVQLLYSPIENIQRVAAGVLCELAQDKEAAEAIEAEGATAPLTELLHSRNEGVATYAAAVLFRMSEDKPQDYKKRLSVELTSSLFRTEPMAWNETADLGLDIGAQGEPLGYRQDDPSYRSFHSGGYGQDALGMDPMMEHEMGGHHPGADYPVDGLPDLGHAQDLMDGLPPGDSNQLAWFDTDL
# Method in brief: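 Cytoplasmic and nuclear β-catenin were measured by Western blot in HCT-116 cells given TGF-β1 (10 ng/mL) for 48 h, with or without compound, against 0.1% DMSO vehicle. Lysates (20 μg/lane) were run on 7.5% gels and transferred to PVDF, with Lamin A among the antibodies used. Blots were read by ECL and densitometry, n = 3 independent experiments.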
Structure (SMILES),Activity [1],Activity (Mus musculus),inhibition (HCT-116 [2]),Activity (HCT-116 [3]),Stability [4],inhibition (HCT-116 [5]),inhibition [6],Stability [7],Activity (HCT-116 [8]),IC50 (K562),inhibition (HCT-116 [9]),inhibition [10],inhibition (HCT-116 [11]),inhibition (HCT-116 [12]),inhibition [13]
Cc1nc(C)c(/C=C/C(=O)N2CCC=C(Cl)C2=O)nc1C,Non-Toxic,Non-Toxic,Dose-dependent effect,Active,Stable,Dose-dependent effect,Dose-dependent effect,Stable,inactive,,,,,,
COc1cc(/C=C/C(=O)N2CCC=CC2=O)cc(OC)c1OC [PIPLARTINE],,,,,,,,,,5.09 µM,Active,Active,Active,Active,Active
